# Test results published in PubChem BioAssay AID651628 (The Scripps Research Institute Molecular Screening Center, 2012).
# Values without a mark were called inactive. The source made the active and inactive calls.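 How the source made its calls: active means at least one off-target enzyme showing weaker fluorescent probe labeling in any proteome panel; inactive means no off-target enzyme affected in any panel.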
# System: Membrane Proteome
# Test: proteome-wide probe labelling blockade by competitive ABPP – cell lysate, gel-based fluorescence, soluble and membrane fractions, selectivity assay for PAD4 inhibitor project, late-stage follow-up (AID 651628)
# Conditions: MCF7 proteome, CA-Rh gel-based ABPP, anti-target count, at 10 µM, hits give high values
# Method in brief: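 Material: MCF7 cell proteome, soluble or membrane fraction | Medium: DPBS | Doses: Compound at 10 or 50 µM | Schedule: Compound 1 h, probe 1 h, 25 °C | Measured by: SDS-PAGE separation with in-gel fluorescence scanning of labelled bands | Control set: DMSO-only reference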
row,SMILES,number of anti-targets
1,O=C1C(O)=C(O)C(=O)c2ncccc21,2 (active)
2,COC(=O)c1cccc(-c2ccc3c(n2)C(=O)C(N)=CC3=O)n1,0
3,COC1=C(Br)C(=O)c2nc(-c3ccccn3)ccc2C1=O,> 5 (active)
4,COC1=C(Br)C(=O)c2ncccc2C1=O,> 5 (active)
5,NC1=CC(=O)c2cccnc2C1=O,0
6,COC1=C(I)C(=O)c2nc(C#N)ccc2C1=O,> 5 (active)
7,COC1=C(N)C(=O)c2nc(-c3nc(C(=O)O)c(C)c(-c4ccc(OC)c(OC)c4O)c3N)ccc2C1=O,0
8,COC(=O)c1cccc(-c2ccc3c(n2)C(=O)C(Br)=CC3=O)n1,0
9,NC1=CC(=O)c2ccc(-c3cccc(C(=O)O)n3)nc2C1=O,0
10,COC(=O)c1nc(C(=O)OC)c(NC(C)=O)c(-c2ccccc2Br)c1C,0
11,COC1=C(N)C(=O)c2ncccc2C1=O,0
12,COC1=CC(=O)c2nc(C#N)ccc2C1=O,> 5 (active)
13,O=C1C=C(Br)C(=O)c2ncccc21,> 5 (active)
14,NC1=CC(=O)c2ccc(-c3ccccn3)nc2C1=O,0
